# Laboratory results taken from ChEMBL document CHEMBL1932986, “Synthesis and in vitro antimycobacterial activity of compounds derived from (R)- and (S)-2-amino-1-butanol - The crucial role of the configuration” (Eur J Med Chem, 2012).
# Calls of active or inactive are those of the source. No cut-off for these calls is given here.
# Tests used:
# Type in all cases: functional
# Bacillus cereus = experiment: Antibacterial activity against Bacillus cereus ATCC 11778 at 50 mg/ml after 24 hrs by agar diffusion test; settings: for zone of inhibition at 50000 µg/mL: ATCC 11778, 24 h, read-out: DIZ
# In short: (§1)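 Agar diffusion: wells in agar filled with […] DMSO solution of compound at various concentrations; diameter of clear zone around application point measured. Bacteria grown 24 h at 37 °C on nutrient agar. Compounds first screened at 50 mg/ml; those active then tested at lower concentrations. Bracketed value = lowest concentration (mg/ml) giving zone >11 mm, reported only if activity retained at ≤1.25 mg/ml.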
# Bacillus mycoides = experiment: Antibacterial activity against Bacillus mycoides DSMZ 274 at 50 mg/ml after 24 hrs by agar diffusion test; settings: for zone of inhibition at 50000 µg/mL: DSMZ 274, 24 h, read-out: DIZ; in short: as §1
# Saccharomyces cerevisiae = experiment: Antifungal activity against Saccharomyces cerevisiae ATCC 9763 at 50 mg/ml after 72 hrs by agar diffusion test; settings: for zone of inhibition at 50000 µg/mL: ATCC 9763, 72 h, read-out: DIZ
# In short: (§2)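 Agar diffusion: yeasts grown on yeast peptone dextrose agar and fungi on potato dextrose agar. Wells are filled with […] of compound solution in DMSO at various concentrations, and the clear-zone diameter is measured. Bracketed values give the lowest concentration (mg/ml) that produces a zone >11 mm. A first screen is run at 50 mg/ml.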
# Bacillus = experiment: Antibacterial activity against Bacillus idosus B 241 at 50 mg/ml after 24 hrs by agar diffusion test; settings: for zone of inhibition at 50000 µg/mL: B 241, 24 h, read-out: DIZ; in short: as §1
# [1] = system: Mycobacterium tuberculosis; experiment: Antimycobacterial activity against Mycobacterium tuberculosis H37Rv after 45 days
# In short: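 Canetti proportion method. Compound in DMSO is added to Löwenstein–Jensen egg medium before coagulation (30 min, 85 °C), tested at three levels plus a lower one where needed. Tubes are inoculated with H37Rv at 10⁵ cells/ml and incubated 45 days at 37 °C. Colony counts versus drug-free control give percentage inhibition.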
# Micrococcus luteus [2] = experiment: Antibacterial activity against Micrococcus luteus ATCC 9631 at 50 mg/ml after 24 hrs by agar diffusion test; settings: for zone of inhibition at 50000 µg/mL: ATCC 9631, 24 h, read-out: DIZ; in short: as §1
# Micrococcus luteus [3] = experiment: Antibacterial activity against Sarcina lutea ATCC 9341 at 50 mg/ml after 24 hrs by agar diffusion test; settings: for zone of inhibition at 50000 µg/mL: ATCC 9341, 24 h, read-out: DIZ
# In short: (§3)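 Agar diffusion: bacteria grown 24 h at 37 °C on nutrient agar. Wells in the agar are filled with […] of compound solution in DMSO at various concentrations. The diameter of the clear zone around the application point is measured. Bracketed values give the lowest concentration (mg/ml) that produces a zone >11 mm. A first screen is run at 50 mg/ml.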
# Priestia megaterium = experiment: Antibacterial activity against Bacillus megaterium NRRL 1353895 at 50 mg/ml after 24 hrs by agar diffusion test; settings: for zone of inhibition at 50000 µg/mL: NRRL 1353895, 24 h, read-out: DIZ; in short: as §1
# Bacillus subtilis = experiment: Antibacterial activity against Bacillus subtilis ATCC 6633 at 50 mg/ml after 24 hrs by agar diffusion test; settings: for zone of inhibition at 50000 µg/mL: ATCC 6633, 24 h, read-out: DIZ; in short: as §1
# Escherichia coli = experiment: Antibacterial activity against Escherichia coli ATCC 8739 at 50 mg/ml after 24 hrs by agar diffusion test; settings: for zone of inhibition at 50000 µg/mL: ATCC 8739, 24 h, read-out: DIZ; in short: as §1
# Candida tropicalis = experiment: Antifungal activity against Candida tropicalis ATCC 20336 at 50 mg/ml after 72 hrs by agar diffusion test; settings: for zone of inhibition at 50000 µg/mL: ATCC 20336, 72 h, read-out: DIZ; in short: as §2
# Acinetobacter johnsonii = experiment: Antibacterial activity against Acinetobacter johnsonii ATCC 17909 at 50 mg/ml after 24 hrs by agar diffusion test; settings: for zone of inhibition at 50000 µg/mL: ATCC 17909, 24 h, read-out: DIZ; in short: as §1
# Penicillium chrysogenum = experiment: Antifungal activity against Penicillium chrysogenum CECT 2802 at 50 mg/ml after 72 hrs by agar diffusion test; settings: for zone of inhibition at 50000 µg/mL: CECT 2802, 72 h, read-out: DIZ; in short: as §2
# Staphylococcus aureus = experiment: Antibacterial activity against Staphylococcus aureus NRRL B 313 at 50 mg/ml after 24 hrs by agar diffusion test; settings: for zone of inhibition at 50000 µg/mL: NRRL B 313, 24 h, read-out: DIZ; in short: as §3
SMILES,zone of inhibition at 50000 µg/mL (Bacillus cereus),zone of inhibition at 50000 µg/mL (Bacillus mycoides),diameter of the inhibition zone (DIZ) (Saccharomyces cerevisiae),zone of inhibition at 50000 µg/mL (Bacillus),MIC [1],zone of inhibition at 50000 µg/mL (Micrococcus luteus [2]),diameter of the inhibition zone (DIZ) (Priestia megaterium),zone of inhibition at 50000 µg/mL (Bacillus subtilis),diameter of the inhibition zone (DIZ) (Escherichia coli),diameter of the inhibition zone (DIZ) (Candida tropicalis),zone of inhibition at 50000 µg/mL (Staphylococcus aureus),diameter of the inhibition zone (DIZ) (Bacillus cereus),diameter of the inhibition zone (DIZ) (Bacillus mycoides),diameter of the inhibition zone (DIZ) (Bacillus),diameter of the inhibition zone (DIZ) (Micrococcus luteus [2]),diameter of the inhibition zone (DIZ) (Micrococcus luteus [3]),diameter of the inhibition zone (DIZ) (Acinetobacter johnsonii),diameter of the inhibition zone (DIZ) (Penicillium chrysogenum),diameter of the inhibition zone (DIZ) (Staphylococcus aureus),diameter of the inhibition zone (DIZ) (Bacillus subtilis),further results
CC[C@H](CO)NCc1ccc(-n2ccnc2)cc1,13 mm,18 mm,inactive,16 mm,20.4 µM,16 mm,inactive,12 mm,inactive,inactive,16 mm,–,–,–,–,–,–,–,–,–,zone of inhibition at 50000 µg/mL (Micrococcus luteus [3]): 18 mm; zone of inhibition at 50000 µg/mL (Acinetobacter johnsonii): 18 mm; zone of inhibition at 50000 µg/mL (Penicillium chrysogenum): 12 mm
CC[C@H](CO)NCc1ccc(CN[C@H](CC)CO)cc1,–,–,inactive,–,17.8 µM,–,inactive,10 mm,inactive,inactive,–,inactive,inactive,inactive,inactive,inactive,inactive,inactive,inactive,–,–
CC[C@H](CO)NC(c1ccccc1)(c1ccccc1)c1ccccc1,–,–,inactive,–,> 15.1 µM,–,inactive,12 mm,inactive,inactive,–,inactive,inactive,inactive,inactive,inactive,inactive,inactive,inactive,–,–
CC[C@H](CO)NCc1ccncc1,–,–,inactive,–,27.7 µM,–,inactive,–,inactive,inactive,–,inactive,inactive,inactive,inactive,inactive,inactive,inactive,inactive,inactive,–
CC[C@@H]1COc2cc3ccccc3c(=O)n21,18 mm,15 mm,–,15 mm,23.2 µM,15 mm,–,–,–,–,12 mm,–,–,–,–,–,–,–,–,inactive,zone of inhibition at 50000 µg/mL (Saccharomyces cerevisiae): 11 mm; zone of inhibition at 50000 µg/mL (Micrococcus luteus [3]): 13 mm; zone of inhibition at 50000 µg/mL (Priestia megaterium): 13 mm; zone of inhibition at 50000 µg/mL (Escherichia coli): 0 mm; zone of inhibition at 50000 µg/mL (Candida tropicalis): 20 mm; zone of inhibition at 50000 µg/mL (Acinetobacter johnsonii): 10 mm; zone of inhibition at 50000 µg/mL (Penicillium chrysogenum): 35 mm
CC[C@H](CO)NC(=O)Nc1cccc2ccccc12,–,–,inactive,–,> 19.4 µM,–,inactive,–,inactive,inactive,–,inactive,inactive,inactive,inactive,inactive,inactive,inactive,inactive,inactive,–
CC[C@H](CO)N1C(=O)CCC1=O,–,–,inactive,–,> 29.2 µM,–,inactive,–,inactive,inactive,–,inactive,inactive,inactive,inactive,inactive,inactive,inactive,inactive,inactive,–
CC[C@H](CO)N(CC(=O)Nc1c(C)cccc1C)CC(=O)Nc1c(C)cccc1C,11 mm,12 mm,inactive,10 mm,> 12.2 µM,12 mm,inactive,–,inactive,inactive,15 mm,–,–,–,–,inactive,inactive,inactive,–,inactive,–
CC[C@H](CO)NC(=O)c1cccc2ccccc12,–,–,inactive,–,> 20.6 µM,–,inactive,–,inactive,inactive,–,inactive,inactive,inactive,inactive,inactive,inactive,inactive,inactive,inactive,–
CC[C@H](CO)NCc1ccc2ccc3cccc4ccc1c2c34,14 mm,15 mm,–,30 mm,16.5 µM,14 mm,–,14 mm,inactive,–,13 mm,–,–,–,–,–,–,–,–,–,zone of inhibition at 50000 µg/mL (Saccharomyces cerevisiae): 35 mm; zone of inhibition at 50000 µg/mL (Micrococcus luteus [3]): 13 mm; zone of inhibition at 50000 µg/mL (Priestia megaterium): 13 mm; zone of inhibition at 50000 µg/mL (Candida tropicalis): 40 mm; zone of inhibition at 50000 µg/mL (Acinetobacter johnsonii): 14 mm; zone of inhibition at 50000 µg/mL (Penicillium chrysogenum): 14 mm
CC[C@H](CO)NCc1ccccc1O,14 mm,14 mm,inactive,11 mm,25.6 µM,11 mm,–,17 mm,inactive,inactive,12 mm,–,–,–,–,–,–,–,–,–,zone of inhibition at 50000 µg/mL (Micrococcus luteus [3]): 12 mm; zone of inhibition at 50000 µg/mL (Priestia megaterium): 12 mm; zone of inhibition at 50000 µg/mL (Acinetobacter johnsonii): 13 mm; zone of inhibition at 50000 µg/mL (Penicillium chrysogenum): 12 mm
CC[C@H](CO)N1C(=O)C=C(C)C1=O,28 mm,24 mm,–,23 mm,27.3 µM,22 mm,–,21 mm,–,–,20 mm,–,–,–,–,–,–,–,–,–,zone of inhibition at 50000 µg/mL (Saccharomyces cerevisiae): 21 mm; zone of inhibition at 50000 µg/mL (Micrococcus luteus [3]): 21 mm; zone of inhibition at 50000 µg/mL (Priestia megaterium): 20 mm; zone of inhibition at 50000 µg/mL (Escherichia coli): 32 mm; zone of inhibition at 50000 µg/mL (Candida tropicalis): 20 mm; zone of inhibition at 50000 µg/mL (Acinetobacter johnsonii): 21 mm; zone of inhibition at 50000 µg/mL (Penicillium chrysogenum): 25 mm
